Tests used:
E. coli ΔsurA = assay: MIC, CLSI broth microdilution; assay type: cell-based; conditions: MH-II broth with dipyridyl
S. aureus Newman = assay: MIC, CLSI broth microdilution; assay type: cell-based; conditions: MH-II broth with dipyridyl
E. coli ΔbamBΔtolC = assay: MIC, CLSI broth microdilution; assay type: cell-based; conditions: MH-II broth with dipyridyl
[1] = Cleavage of acc peptide by mouse serum; assay type: in vitro ADME; conditions: compared with human serum
Summary of the method: (§1)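 Substrate is an N-acetylated peptide with 7-amino-4-carbamoylmethylcoumarin (acc) coupled directly to the P1 residue as an antibiotic surrogate, made by solid-phase synthesis. The substrate is incubated in human or mouse serum, and cleavage is followed as release of free fluorescent amino coumarin.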

[2] = Cleavage of acc peptide by human serum; assay type: in vitro ADME; conditions: fluorescence (Figure S8)
Summary of the method: as §1

[3] = test system: periplasmic extract of E. coli K12 MG1655; assay: acc release from fluorogenic peptides in periplasmic extract; assay type: biochemical; conditions: HPLC analysis (Figure S9)

eperezolid-NH2 [compound 5]
MIC (E. coli ΔsurA): 43 µM | MIC (S. aureus Newman): 43 µM | MIC (E. coli ΔbamBΔtolC): > 171 µM

CC(=O)NC[C@H]1CN(c2ccc(N3CCN(C(=O)CO)CC3)c(F)c2)C(=O)O1 [eperezolid]
MIC (E. coli ΔbamBΔtolC): susceptible

Ac-WSPKYM-acc [compound 1]
cleavage by mouse serum [1]: cleaved more rapidly | half-life of acc release [2]: 3 to 4 h | substrate consumption at the end of the reaction [3]: fully consumed

Source: paper PMC7790458 (Journal of the American Chemical Society, 2020)
